For 1 compound, Activity and Cmax results are on record in ChEMBL document CHEMBL4043246, “Discovery of novel [1,2,4]triazolo[4,3-a]quinoxaline aminophenyl derivatives as BET inhibitors for cancer treatment” (Bioorg Med Chem Lett, 2017).

Series [1] has as its target Transcription intermediary factor 1-alpha (Homo sapiens) (UniProt O15164). Description: Inhibition of human partial length TRIM24-phd-bromo (P790 to P977 residues) expressed in bacterial expression system assessed as residual activity at 500 nM relative to control by BROMOscan assay.
For another series, the system named is Rattus norvegicus. Briefly: Cmax in rat at 20 mg/kg, po. The series is classed as ADME, organism-based. The arrangement: dose 20 mg/kg, route oral. Conditions: in vivo. The procedure, abridged:
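Peak plasma level after single oral dosing in rat at 5 or 20 mg/kg. Cmax is given in mg/mL as printed, with Tmax in hours.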

The Cmax is the highest concentration seen after dosing.

Transcription intermediary factor 1-alpha (Homo sapiens), sequence (O15164 whole entry, the tested form may be a part): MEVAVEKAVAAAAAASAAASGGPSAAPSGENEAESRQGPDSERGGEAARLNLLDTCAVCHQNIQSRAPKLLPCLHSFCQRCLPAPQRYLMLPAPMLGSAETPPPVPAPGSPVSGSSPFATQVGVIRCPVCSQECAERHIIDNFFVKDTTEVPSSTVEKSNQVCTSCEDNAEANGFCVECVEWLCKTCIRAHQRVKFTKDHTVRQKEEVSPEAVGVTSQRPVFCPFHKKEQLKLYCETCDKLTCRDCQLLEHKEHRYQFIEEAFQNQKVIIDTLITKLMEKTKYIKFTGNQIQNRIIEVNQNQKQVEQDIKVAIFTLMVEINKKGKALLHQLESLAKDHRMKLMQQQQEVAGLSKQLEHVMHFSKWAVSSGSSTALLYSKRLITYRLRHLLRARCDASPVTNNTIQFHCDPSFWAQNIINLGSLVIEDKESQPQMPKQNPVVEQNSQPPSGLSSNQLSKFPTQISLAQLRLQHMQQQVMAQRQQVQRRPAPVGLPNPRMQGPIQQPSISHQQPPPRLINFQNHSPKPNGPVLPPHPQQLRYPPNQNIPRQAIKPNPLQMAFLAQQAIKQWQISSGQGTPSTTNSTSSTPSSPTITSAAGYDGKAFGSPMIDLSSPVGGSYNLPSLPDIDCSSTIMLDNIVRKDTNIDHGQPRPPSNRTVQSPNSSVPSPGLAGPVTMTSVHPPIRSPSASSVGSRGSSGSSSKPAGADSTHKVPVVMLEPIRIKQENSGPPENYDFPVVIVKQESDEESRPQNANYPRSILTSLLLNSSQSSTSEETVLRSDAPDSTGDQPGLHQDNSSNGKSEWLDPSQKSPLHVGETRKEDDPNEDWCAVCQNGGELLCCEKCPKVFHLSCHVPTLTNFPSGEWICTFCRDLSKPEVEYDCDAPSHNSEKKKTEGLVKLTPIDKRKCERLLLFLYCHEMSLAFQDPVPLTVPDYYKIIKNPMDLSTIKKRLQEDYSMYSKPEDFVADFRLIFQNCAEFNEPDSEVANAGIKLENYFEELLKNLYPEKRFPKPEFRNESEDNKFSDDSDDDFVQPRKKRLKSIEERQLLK

On to `Cc1nnc2c(Nc3cccc(CNC(=O)C(C)C)c3)nc3ccccc3n12`, for which the Activity in series [1] was 100%. In the series on Rattus norvegicus, the peak level (Cmax) was 4.6 µg/mL.
